Experimental data reported in ChEMBL document CHEMBL4038284, “Synthesis of novel quinoline-based 4,5-dihydro-1H-pyrazoles as potential anticancer, antifungal, antibacterial and antiprotozoal agents” (Eur J Med Chem, 2017).
≈ marks a conversion by molar mass, not a printed value.

What was measured:
Klebsiella pneumoniae [1] = test: Antibacterial activity against ESBL positive Klebsiella pneumoniae ATCC 700603 after 24 hrs by resazurin dye based microdilution assay; type: functional; conditions: Klebsiella pneumoniae, 700603, 24 h
How it was run: (§1)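 MIC taken as the lowest concentration giving visible inhibition and/or by resazurin (1 mg/mL). Gentamicin was the control. Run in duplicate, repeated at least three times.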

Klebsiella pneumoniae [2] = test: Antibacterial activity against carbapenemase positive Klebsiella pneumoniae BAA 1705 after 24 hrs by resazurin dye based microdilution assay; type: functional; conditions: BAA 1705, 24 h; how it was run: as §1
Leishmania panamensis = test: Antileshmanial activity against EpiR/GFP fused Leishmania panamensis MHOM/CO/87/UA140 intracellular amastigotes infected in human […] cells after 72 hrs by flow cytometric method; type: functional, cell-based; conditions: MHOM/CO/87/UA140, 72 h
How it was run: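 PMA-treated U-937 cells (3 × 10^5 cells/mL) infected with stationary-phase GFP L. panamensis promastigotes (15:1), 3 h at 34 °C, then washed. After 24 h, compounds added at 50, 12.5, 3.125 and 0.78 µg/mL for 72 h at 37 °C. EC50 by Probit; triplicate, two experiments.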

Candida albicans [3] = test: Antifungal activity against Candida albicans ATCC 10231 incubated for 48 hrs under dark condition by broth microdilution method; type: functional; conditions: ATCC 10231, 48 h
How it was run: (§2)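 CLSI M27-A3 broth microdilution in RPMI-1640, DMSO ≤1%, compounds at 250-0.98 µg/mL final. Inoculum 1-5 × 10^3 CFU/mL. Incubated 48 h at 30 °C in a moist dark chamber, read at OD405. MIC80 and MIC50 taken from % inhibition dose-response curves (mean ± SEM, triplicate). Amphotericin B was the positive control.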

Cryptococcus neoformans [4] = test: Antifungal activity against Cryptococcus neoformans ATCC 32264 incubated for 48 hrs under dark condition by broth microdilution method; type: functional; conditions: ATCC 32264, 48 h; how it was run: as §2
Candida albicans [5] = test: Growth inhibition of Candida albicans ATCC 10231 at 250 ug/ml incubated for 48 hrs under dark condition by broth microdilution method relative to control; type: functional; conditions: ATCC 10231, 48 h, read-out: GI
How it was run: (§3)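 CLSI M27-A3 broth microdilution in RPMI-1640, DMSO ≤1%. Inoculum 1-5 × 10^3 CFU/mL. Incubated 48 h at 30 °C, dark. % inhibition = 100 − (OD405 test − sterility control)/(OD405 growth control − sterility control), with growth and sterility control wells. Triplicate.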

Candida albicans [6] = test: Growth inhibition of Candida albicans ATCC 10231 at 125 ug/ml incubated for 48 hrs under dark condition by broth microdilution method relative to control; type: functional; conditions: ATCC 10231, 48 h, read-out: GI; how it was run: as §3
Candida albicans [7] = test: Growth inhibition of Candida albicans ATCC 10231 at 62.5 ug/ml incubated for 48 hrs under dark condition by broth microdilution method relative to control; type: functional; conditions: ATCC 10231, 48 h, read-out: GI; how it was run: as §3
Candida albicans [8] = test: Growth inhibition of Candida albicans ATCC 10231 at 31.25 ug/ml incubated for 48 hrs under dark condition by broth microdilution method relative to control; type: functional; conditions: ATCC 10231, 48 h, read-out: GI; how it was run: as §3
Candida albicans [9] = test: Growth inhibition of Candida albicans ATCC 10231 at 15.62 ug/ml incubated for 48 hrs under dark condition by broth microdilution method relative to control; type: functional; conditions: ATCC 10231, 48 h, read-out: GI; how it was run: as §3
Candida albicans [10] = test: Growth inhibition of Candida albicans ATCC 10231 at 7.8 ug/ml incubated for 48 hrs under dark condition by broth microdilution method relative to control; type: functional; conditions: ATCC 10231, 48 h, read-out: GI; how it was run: as §3
Candida albicans [11] = test: Growth inhibition of Candida albicans ATCC 10231 at 3.4 ug/ml incubated for 48 hrs under dark condition by broth microdilution method relative to control; type: functional; conditions: ATCC 10231, 48 h, read-out: GI
Cryptococcus neoformans [12] = test: Growth inhibition of Cryptococcus neoformans ATCC 32264 at 250 ug/ml incubated for 48 hrs under dark condition by broth microdilution method relative to control; type: functional; conditions: ATCC 32264, 48 h, read-out: GI; how it was run: as §3
Cryptococcus neoformans [13] = test: Growth inhibition of Cryptococcus neoformans ATCC 32264 at 125 ug/ml incubated for 48 hrs under dark condition by broth microdilution method relative to control; type: functional; conditions: ATCC 32264, 48 h, read-out: GI; how it was run: as §3
Cryptococcus neoformans [14] = test: Growth inhibition of Cryptococcus neoformans ATCC 32264 at 62.5 ug/ml incubated for 48 hrs under dark condition by broth microdilution method relative to control; type: functional; conditions: ATCC 32264, 48 h, read-out: GI; how it was run: as §3
Cryptococcus neoformans [15] = test: Growth inhibition of Cryptococcus neoformans ATCC 32264 at 31.25 ug/ml incubated for 48 hrs under dark condition by broth microdilution method relative to control; type: functional; conditions: ATCC 32264, 48 h, read-out: GI; how it was run: as §3
Cryptococcus neoformans [16] = test: Growth inhibition of Cryptococcus neoformans ATCC 32264 at 15.62 ug/ml incubated for 48 hrs under dark condition by broth microdilution method relative to control; type: functional; conditions: ATCC 32264, 48 h, read-out: GI; how it was run: as §3
Cryptococcus neoformans [17] = test: Growth inhibition of Cryptococcus neoformans ATCC 32264 at 7.8 ug/ml incubated for 48 hrs under dark condition by broth microdilution method relative to control; type: functional; conditions: ATCC 32264, 48 h, read-out: GI; how it was run: as §3
Cryptococcus neoformans [18] = test: Growth inhibition of Cryptococcus neoformans ATCC 32264 at 3.4 ug/ml incubated for 48 hrs under dark condition by broth microdilution method relative to control; type: functional; conditions: ATCC 32264, 48 h, read-out: GI
Staphylococcus aureus [19] = test: Antibacterial activity against methicillin-sensitive Staphylococcus aureus ATCC 25923 after 24 hrs by resazurin dye based microdilution assay; type: functional; conditions: ATCC 25923, 24 h; how it was run: as §1
Staphylococcus aureus [20] = test: Antibacterial activity against methicillin-resistant Staphylococcus aureus ATCC 43300 after 24 hrs by resazurin dye based microdilution assay; type: functional; conditions: ATCC 43300, 24 h
How it was run: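 Broth microdilution in Mueller Hinton broth, inoculum 5 × 10^5 – 8 × 10^5. Compound stocks diluted in MHB with 5% DMSO and 0.1% Tween 80. Incubation 24 h at 35-37 °C. MIC is the lowest concentration with visible growth inhibition and/or by resazurin (1 mg/mL) read-out. Gentamicin as control. Run in duplicate, replicated at least three times.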

Staphylococcus aureus [21] = test: Antibacterial activity against vancomycin-intermediate Staphylococcus aureus after 24 hrs by resazurin dye based microdilution assay; type: functional; how it was run: as §1
Escherichia coli = test: Antibacterial activity against Escherichia coli ATCC 25922 after 24 hrs by resazurin dye based microdilution assay; type: functional; conditions: ATCC 25922, 24 h; how it was run: as §1
Pseudomonas aeruginosa = test: Antibacterial activity against Pseudomonas aeruginosa ATCC 27853 after 24 hrs by resazurin dye based microdilution assay; type: functional; conditions: ATCC 27853, 24 h; how it was run: as §1
Neisseria gonorrhoeae = test: Antibacterial activity against beta lactamase positive Neisseria gonorrhoeae ATCC 31426 by oxidase test; type: functional
How it was run: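 Agar dilution MIC on GC agar with 1% isovitalex containing increasing compound concentrations. Plates inoculated with about 1×10^4 CFU (5 µL). MIC is the lowest concentration that inhibited growth, with growth confirmed by oxidase test. Run in duplicate, repeated at least three times.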

Plasmodium falciparum = test: Antiplasmodial activity against chloroquine-sensitive Plasmodium falciparum 3D7 assessed as reduction in parasitic LDH activity after 48 hrs by Malstat reagent based […] method; type: functional; conditions: 3D7, 48 h
How it was run: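 Unsynchronized P. falciparum 3D7 at 0.5% parasitemia and 1% hematocrit in RPMI with 3% Albumax II. Exposed to 100, 25, 6.25 and 1.56 µg/mL for 48 h at 37 °C under 90% N2/5% CO2/5% O2. After three freeze-thaw cycles, LDH measured with Malstat and NBT/PES, 1 h in the dark, read at 650 nm. IC50 by Probit; triplicate, ≥2 experiments.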

U-937 = test: Cytotoxicity against human U937 cells after 72 hrs by MTT assay; type: cell-based; conditions: u-937, 72 h
How it was run: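 Exponentially growing U-937 at 1 × 10^5 cells/mL in RPMI-1640 with 10% FBS were exposed to 200, 50, 12.5 and 3.125 µg/mL for 72 h at 37 °C, 5% CO2. MTT for 3 h, stopped with isopropanol/SDS, formazan read at 570 nm, blank-corrected. LC50 by Probit from % viability against untreated cells. Triplicate, at least two independent experiments.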

Trypanosoma cruzi = test: Antitrypanosomal activity against Trypanosoma cruzi Tulahuen intracellular amastigote harboring LacZ infected in human U937 cells after 72 hrs by CPRG/Nonidet reagent based spectrophotometric method; type: functional, cell-based; conditions: U-937, 72 h
How it was run: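 U-937 cells at 2.5 × 10^5 cells/mL in RPMI-1640 with 10% serum and 0.1 µg/mL PMA were infected with β-galactosidase-transfected Tulahuen epimastigotes at 5 parasites per cell. Infected cells were exposed to 50, 12.5, 3.125 and 0.78 µg/mL for 72 h. CPRG (100 uM) and 0.1% Nonidet P-40 were added for 3 h, read at 570 nm. EC50 by Probit. Triplicate, at least two experiments; benznidazole as reference.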

COc1cc(C2=NN(C(C)=O)C(c3cccc(Nc4ccnc5cc(Cl)ccc45)c3)C2)cc(OC)c1OC (stereo not given)
MIC (Klebsiella pneumoniae [1]): > 1000 µg/mL | MIC (Klebsiella pneumoniae [2]): > 1000 µg/mL | EC50 (Leishmania panamensis): 1.96 µg/mL (≈ 3.69 µM) | MIC50 (Candida albicans [3]): 250 µg/mL (≈ 471 µM) | MIC80 (Candida albicans [3]): ≥ 250 µg/mL | MIC50 (Cryptococcus neoformans [4]): 250 µg/mL (≈ 471 µM) | MIC80 (Cryptococcus neoformans [4]): ≥ 250 µg/mL | inhibition of growth at 250 µg/mL (Candida albicans [5]): 53.8% | inhibition of growth at 125 µg/mL (Candida albicans [6]): 37.3% | inhibition of growth at 62.5 µg/mL (Candida albicans [7]): 12.8% | inhibition of growth at 31.25 µg/mL (Candida albicans [8]): 8.42% | inhibition of growth at 15.62 µg/mL (Candida albicans [9]): 6.96% | inhibition of growth at 7.8 µg/mL (Candida albicans [10]): 1.46% | inhibition of growth at 3.4 µg/mL (Candida albicans [11]): 0% | inhibition of growth at 250 µg/mL (Cryptococcus neoformans [12]): 53.1% | inhibition of growth at 125 µg/mL (Cryptococcus neoformans [13]): 23.1% | inhibition of growth at 62.5 µg/mL (Cryptococcus neoformans [14]): 13.3% | inhibition of growth at 31.25 µg/mL (Cryptococcus neoformans [15]): 10.2% | inhibition of growth at 15.62 µg/mL (Cryptococcus neoformans [16]): 9.86% | inhibition of growth at 7.8 µg/mL (Cryptococcus neoformans [17]): 5.61% | inhibition of growth at 3.4 µg/mL (Cryptococcus neoformans [18]): 4.02% | MIC (Staphylococcus aureus [19]): > 1000 µg/mL | MIC (Staphylococcus aureus [20]): > 1000 µg/mL | MIC (Staphylococcus aureus [21]): > 1000 µg/mL | MIC (Escherichia coli): > 1000 µg/mL | MIC (Pseudomonas aeruginosa): > 1000 µg/mL | MIC (Neisseria gonorrhoeae): 31.2 µg/mL (≈ 58.8 µM) | EC50 (Plasmodium falciparum): 22.9 µg/mL (≈ 43.2 µM) | LC50 (U-937): 5.1 µg/mL (≈ 9.6 µM) | EC50 (Trypanosoma cruzi): 4.08 µg/mL (≈ 7.68 µM)

COc1ccc(C2=NN(c3cc(Cl)cc(Cl)c3)C(c3cccc(Nc4ccnc5cc(Cl)ccc45)c3)C2)cc1 (stereo not given)
MIC (Klebsiella pneumoniae [1]): > 1000 µg/mL | MIC (Klebsiella pneumoniae [2]): > 1000 µg/mL | EC50 (Leishmania panamensis): 12.6 µg/mL (≈ 22 µM) | MIC50 (Candida albicans [3]): ≥ 250 µg/mL | MIC80 (Candida albicans [3]): ≥ 250 µg/mL | MIC50 (Cryptococcus neoformans [4]): ≥ 250 µg/mL | MIC80 (Cryptococcus neoformans [4]): ≥ 250 µg/mL | inhibition of growth at 250 µg/mL (Candida albicans [5]): 27.9% | inhibition of growth at 125 µg/mL (Candida albicans [6]): 10.3% | inhibition of growth at 62.5 µg/mL (Candida albicans [7]): 9.34% | inhibition of growth at 31.25 µg/mL (Candida albicans [8]): 5.03% | inhibition of growth at 15.62 µg/mL (Candida albicans [9]): 1.75% | inhibition of growth at 7.8 µg/mL (Candida albicans [10]): 1.72% | inhibition of growth at 3.4 µg/mL (Candida albicans [11]): 1.02% | inhibition of growth at 250 µg/mL (Cryptococcus neoformans [12]): 43% | inhibition of growth at 125 µg/mL (Cryptococcus neoformans [13]): 10.2% | inhibition of growth at 62.5 µg/mL (Cryptococcus neoformans [14]): 6.18% | inhibition of growth at 31.25 µg/mL (Cryptococcus neoformans [15]): 3.09% | inhibition of growth at 15.62 µg/mL (Cryptococcus neoformans [16]): 2.11% | inhibition of growth at 7.8 µg/mL (Cryptococcus neoformans [17]): 0% | inhibition of growth at 3.4 µg/mL (Cryptococcus neoformans [18]): 0% | MIC (Staphylococcus aureus [19]): > 1000 µg/mL | MIC (Staphylococcus aureus [20]): > 1000 µg/mL | MIC (Staphylococcus aureus [21]): > 1000 µg/mL | MIC (Escherichia coli): > 1000 µg/mL | MIC (Pseudomonas aeruginosa): > 1000 µg/mL | MIC (Neisseria gonorrhoeae): > 1000 µg/mL | EC50 (Plasmodium falciparum): 10.4 µg/mL (≈ 18.1 µM) | LC50 (U-937): > 200 µg/mL | EC50 (Trypanosoma cruzi): 31 µg/mL (≈ 54.1 µM)
